Assay results from ChEMBL document CHEMBL1134715, “Aryloxy substituted N-arylpiperazinones as dual inhibitors of farnesyltransferase and geranylgeranyltransferase-I” (Bioorg Med Chem Lett, 2001).
In brackets after ≈: the same amount, converted by molar mass.

Assays:
[1] = molecular target: T1, Protein farnesyltransferase (Homo sapiens, UniProt P49354+P49356); experiment: In vitro inhibition against human Farnesyltransferase catalyzed by incorporation of [3H]- FPP into recombinant Ras-CVIM; type: protein-complex assay
[2] = molecular target: T1, Protein farnesyltransferase; experiment: Concentration required to displace 50% of a radiolabeled farnesyltransferase inhibitor from FPTase in cultured Ha-Ras transformed RAT1 cells; type: functional, cell-based
[3] = molecular target: T2, Geranylgeranyl transferase type I (Homo sapiens, UniProt P49354+P53609); experiment: In vitro inhibition against human Geranylgeranyl transferase type I catalyzed by incorporation of [3H]- GGPP (geranylgeranyl pyrophosphate) into biotinylated peptide corresponding to the c-terminus of human Ki-Ras; type: protein-complex assay
Summary of the method: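 Human GGPTase-I transferred [3H]GGPP onto a biotinylated human Ki-Ras C-terminal peptide. Enzyme and inhibitor were preincubated 30 min with 5 mM ATP before reaction. Some values were instead run without preincubation. IC50 is the concentration halving incorporation.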

[4] = molecular target: T2, Geranylgeranyl transferase type I; experiment: Minimal concentration required to inhibit Rap 1a processing (prenylation) in PSN-1 cell; type: functional, cell-based
[5] = tested on: Rat1; experiment: Inhibition of colony formation in v-H-ras-transformed RAT1 cells; type: functional; settings: Rattus norvegicus
Summary of the method: (§1)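 Anchorage-independent growth of ras-transformed RAT1 cells in soft agar, read as colony formation. Potency is reported as IC90 for blocking colonies.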

[6] = tested on: Rat1; experiment: Percent RAT1 cell survival at 10 uM assessed by MTT viability staining; type: functional; settings: Rattus norvegicus, read-out: Survival
[7] = tested on: Rat1; experiment: Inhibition of colony formation in K-ras-transformed RAT1 cells, ranges from 0.3-1; type: functional; settings: Rattus norvegicus; summary of the method: as §1

SMILES | IC50 [1] [nM] | IC50 [2] [nM] | IC50 [3] [nM] | MIC [4] [nM] | IC90 [5] [nM] | viability at 10 µM [6] [%] | IC90 [7] [nM]
N#Cc1ccc(Cn2cncc2CN2CCN(c3cccc(Cl)c3)C(=O)C2)cc1Sc1ccccc1 | 18 | 255 | 12 |  |  |  | 
N#Cc1ccc(Cn2cncc2CN2CCN(c3cccc(Cl)c3)C(=O)C2)cc1Oc1ccccc1Cl | 7 | 41 | 0.7 | 300 (≈ 0.16 µg/mL) |  |  | 
N#Cc1ccc(Cn2cncc2CN2CCN(c3cccc(Cl)c3)C(=O)C2)cc1 [L-778123 FREE BASE] |  |  |  | 1000 (≈ 0.406 µg/mL) | 100 |  | 
N#Cc1ccc(Cn2cncc2CN2CCN(c3cccc(Cl)c3)C(=O)C2)cc1Oc1ccc2ccccc2c1 | 1 | 48 | 199 |  |  |  | 
N#Cc1ccc(Cn2cncc2CN2CCN(c3cccc(Cl)c3)C(=O)C2)cc1Oc1ccc2c(c1)CCCC2 | 4 |  | 290 |  |  |  | 
N#Cc1ccc(Cn2cncc2CN2CCN(c3cccc(Cl)c3)C(=O)C2)cc1Oc1cccc(OCCO)c1 | 2.5 | 8 | 1.3 | 3000 (≈ 1.67 µg/mL) |  |  | 
O=C1CN(Cc2cncn2Cc2cccc(Oc3ccccc3)c2)CCN1c1cccc(Cl)c1 |  |  | 65 |  |  |  | 
O=C1CN(Cc2cncn2Cc2cccc(Oc3ccccc3)c2)CCN1c1ccc(C(F)(F)F)cc1 | 5770 |  | 155 |  |  |  | 
N#Cc1ccc(Cn2cncc2CN2CCN(c3cccc(Cl)c3)C(=O)C2)cc1Oc1cccc(Cl)c1 | 4 | 93 | 20 |  |  |  | 
O=C1CN(Cc2cncn2Cc2cccc(Oc3ccccc3)c2)CCN1c1ccc(Cl)cc1 | 670 |  | 136 |  |  |  | 
N#Cc1ccc(Cn2cncc2CN2CCN(c3cccc(Cl)c3)C(=O)C2)cc1Oc1cccnc1 | 11 | 17 | 52 | 1000 (≈ 0.499 µg/mL) |  |  | 
N#Cc1ccc(Cn2cncc2CN2CCN(c3cccc(Cl)c3)C(=O)C2)cc1Oc1ccccc1 | 7 | 110 | 22 | 1000 (≈ 0.498 µg/mL) | 300 | 80 | 1000
N#Cc1ccc(Cn2cncc2CN2CCN(c3cccc(Cl)c3)C(=O)C2)cc1Oc1ccc(OCc2ccccc2)cc1 | 32 | 311 | 62 |  |  |  | 
N#Cc1cc(Cn2cncc2CN2CCN(c3cccc(Cl)c3)C(=O)C2)ccc1Oc1ccccc1 | 9 |  | 809 |  |  |  | 
N#Cc1ccc(Cn2cncc2CN2CCN(c3cccc(Cl)c3)C(=O)C2)cc1Oc1ccc(Cl)cc1 | 19 | 350 | 15 |  |  |  | 
